Data set [1] can be described thus: Inhibition of Escherichia coli MurA using UNAG and PEP as substrate preincubated for 30 mins in presence of UNAG followed by PEP addition and measured after 15 mins by malachite green colorimetric assay. The essentials:
(§1)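 IC50 from MurA (E. coli or S. aureus) residual activities at seven compound concentrations. Conditions: 30 min preincubation with UNAG at 37 °C, then PEP, 15 min at 37 °C, in 50 mM Hepes pH 7.8, 0.005% Triton X-114 and 5% DMSO. Malachite green read at 650 nm. Values are means of duplicates.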

The target in data set [2] is Cathepsin B (Homo sapiens) (UniProt P07858). In words: Inhibition of recombinant cathepsin B (unknown origin) endopeptidase activity expressed in Escherichia coli assessed as residual activity at 100 uM using Z-RR-AMC as substrate preincubated for 30 mins under shaking in presence of 5 mM cysteine followed by substrate addition relative to control.
Data set [3] in a line: Inhibition of Staphylococcus aureus MurA expressed in Escherichia coli using UNAG and PEP as substrate preincubated for 30 mins in presence of UNAG followed by PEP addition and measured after 15 mins by malachite green colorimetric assay. The essentials:
as §1

For a further data set, the system named is Staphylococcus aureus. Nature of the data set: Inhibition of Staphylococcus aureus MurA expressed in Escherichia coli assessed as residual activity at 100 uM using UNAG and PEP as substrate preincubated for 30 mins in presence of UNAG followed by PEP addition and measured after 15 mins by malachite green colorimetric assay relative to control. The settings on record: time 45.0 min.

Data set [4] deals with Escherichia coli. In words: Inhibition of Escherichia coli MurA assessed as residual activity at 100 uM using UNAG and PEP as substrate preincubated for 30 mins in presence of UNAG followed by PEP addition and measured after 15 mins in presence of 5 mM cysteine by malachite green colorimetric assay relative to control. To be noted: time 45.0 min. The essentials:
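MurA from E. coli, with the enzyme diluted in Hepes pH 7.8 containing cysteine (15 mM in buffer, giving 5 mM in incubation). Preincubated with UNAG and compound for 30 min at 37 °C, then PEP added and reacted 15 min at 37 °C. Phosphate read by malachite green at 650 nm. Duplicates; residual activity is versus DMSO control.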

In data set [5] the test system is Escherichia coli. Nature of the data set: Inhibition of Escherichia coli MurA assessed as residual activity at 100 uM using UNAG and PEP as substrate preincubated for 30 mins in presence of UNAG followed by PEP addition and measured after 15 mins by malachite green colorimetric assay relative to control. To be noted: time 45.0 min.
A short description of data set [6]: Inhibition of recombinant cathepsin X (unknown origin) expressed in Pichia pastoris assessed as residual activity at 100 uM using Abz-Fek(Dnp)-OH as substrate preincubated for 30 mins under shaking in presence of 5 mM cysteine followed by substrate addition relative to control. The settings on record: Homo sapiens.
Data set [7] has as its target Cathepsin B (Homo sapiens) (UniProt P07858). Nature of the data set: Inhibition of recombinant cathepsin B (unknown origin) exopeptidase activity expressed in Escherichia coli assessed as residual activity at 100 uM using Abz-GIVRAK(Dnp)-OH as substrate preincubated for 30 mins under shaking in presence of 5 mM cysteine followed by substrate addition relative to control.

For data set [8], the system named is Escherichia coli. In words: Inhibition of Escherichia coli MurA assessed as residual activity at 250 uM using UNAG and PEP as substrate preincubated for 30 mins in presence of UNAG followed by PEP addition and measured after 15 mins by malachite green colorimetric assay relative to control. To be noted: time 45.0 min.
Data set [9] can be described thus: Drug degradation in pH 7.4 PBS buffer at 100 uM measured up to 24 hrs by LC-MS/MS analysis. To be noted: pH 7.4, 24 h. The class given is physicochemical.

A word on the IC50: it is the concentration that gives 50% inhibition. For `CCOC(=O)C#CC(F)(F)F`, the half-maximal inhibitory concentration (IC50) was 24 µM in data set [1] and 47 µM in [3]. Besides, the Activity was determined as 100% in data set [2]; 31% in the data set on Staphylococcus aureus; 98% with Escherichia coli [4]; 15% in the data set with Escherichia coli [5]; 99% in data set [6]; 89% in data set [7]. Also, in the data set with Escherichia coli [8], the Activity turned out to be 100%.

Turning to `C=CC(=O)N1CCC(Cc2ccccc2)CC1`, the Stabilty result in data set [9] was “Unstable”.

Values taken from ChEMBL document CHEMBL4680109, “A road map for prioritizing warheads for cysteine targeting covalent inhibitors” (Eur J Med Chem, 2018).
